The values below come from ChEMBL document CHEMBL1128429, “Synthesis and structure-activity relationships of 6-heterocyclic-substituted purines as inactivation modifiers of cardiac sodium channels” (J Med Chem, 1995).

Activity calls are given as the source filed them.

For data set [1], the species on record is Oryctolagus cuniculus. Description: Antiarrhythmic activity was determined by measuring the concentration that produced a 20 ms increase in ERP. It counts as functional, Heart. The procedure, abridged:
(§1)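 Langendorff-perfused rabbit heart, equilibrated 45 min before control. ERP measured after 15 min exposure to each of five cumulative concentrations: single premature stimulus scanning diastole at twice threshold. Concentration giving a 20 ms ERP increase taken from the concentration–response curve; repeated-measures ANOVA, mean change ± SEM.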

For data set [2], the species on record is Oryctolagus cuniculus. Description: Concentration which increased contractility by 20% in rabbit. It counts as functional. The procedure, abridged: (§2)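 Langendorff-perfused rabbit heart, 45 min equilibration, then five cumulative concentrations with 15 min exposure each. Contractility read as dP/dt; the nanomolar concentration raising it by 20% was derived from the concentration–response curve. Repeated-measures ANOVA, mean change from control ± SEM.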

A short description of data set [3]: Effective concentration against Xenopus oocytes expressing guinea pig heart Na channel. It is filed as functional, cell-based, Cavia porcellus. The settings on record: oocyte. The procedure, abridged:
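Guinea pig heart RNA in Xenopus oocytes, voltage clamp at 21–23 °C, integral taken at −10 mV. Three or more concentrations, n ≥ 3 each, one per oocyte. Pooled percent-change data plotted semilogarithmically; EC50 (nM giving 50% integral increase) obtained by linear regression over the range lacking significant current block.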

A short description of data set [4]: Inactivation processes of human heart Na channel expressed in Xenopus oocytes as increase in current at 10 uM. It counts as functional, Oocyte. A digest of the protocol:
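Oocytes injected with cRNA transcribed from human cardiac Na channel (HH1) cDNA. Two-microelectrode voltage clamp at 21–23 °C, perfusion buffer with Na raised to 140 mM. Current integrated at −20 mV after the capacity transient settled. Single 10 μM exposure per oocyte; percent change in integral versus control, ± SEM.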

Data set [5] is described as follows: Effective concentration against Xenopus oocytes expressing human heart Na channel. It counts as functional, cell-based. As to conditions: oocyte. A digest of the protocol:
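HH1 human cardiac Na channel cRNA in oocytes; perfusate Na 140 mM, 21–23 °C, integral taken at −20 mV. At least three concentrations, n ≥ 3 each, single concentration per oocyte. Pooled data gave the EC50 (nM producing 50% integral increase) by linear regression over the lower, non-blocking range.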

Data set [6] concerns Sodium channel protein type 5 subunit alpha (Cavia porcellus). Description: Inactivation process of guinea pig cardiac Na channels expressed in xenopus oocytes was determined by measuring increase in current integral in presence of compound versus control at 10 uM. As to conditions: oocyte.
For data set [7], the species on record is Oryctolagus cuniculus. Description: Antiarrhythmic activity was determined by measuring the concentration that produced a 20 ms increase in ERP; no effect at </= 3. As to conditions: Heart. It is filed as functional, organism-based. A digest of the protocol:
as §1

For data set [8], the species on record is Oryctolagus cuniculus. The data set is described as follows: Concentration which increased contractility by 20% in rabbit; no effect at </=3 uM. It counts as functional, organism-based. The procedure, abridged: as §2
Data set [9] is filed under the species Oryctolagus cuniculus. Description: Concentration which increased contractility by 20% in rabbit; Negative inotropic effect observed. It is filed as functional, organism-based. The procedure, abridged: as §2
The species named for a further data set is Cavia porcellus. Description: Effect on inactivation processes of guinea pig cardiac Na channels expressed in Xenopus oocytes was determined by measuring the increase in current integral in the presence of compound Vs control at 10 uM. It is filed as functional. A digest of the protocol: (§3)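 Guinea pig heart RNA injected into defolliculated stage V–VI Xenopus oocytes; two-microelectrode voltage clamp at 21–23 °C with standard HEPES buffer perfusion, pH 7.5. Current integrated at the I–V peak (−10 mV) after the capacity transient settled. One test concentration (10 μM) per oocyte; percent change in integral calculated against that oocyte's control, reported ± SEM.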

Data set [10] is filed under the species Oryctolagus cuniculus. Description: Concentration which increased contractility by 20% in rabbit; no effect. It is filed as functional, organism-based. A digest of the protocol: as §2
In a further data set the test system is Oocyte. The data set is described as follows: Inactivation of guinea pig cardiac Na channel expressed in Xenopus oocytes as increased current at 10 uM; insoluble. It is filed as functional, cell-based. The settings on record: Cavia porcellus. The procedure, abridged:
as §3

By EC20 is commonly meant the point of the concentration-response curve where the effect stands at 20%. As a reminder, the EC50 is the concentration needed to bring the measured effect to its halfway point. A higher EC50 goes with a less potent agent.

Compound `O[C@@H](CN1CCN(C(c2ccccc2)c2ccccc2)CC1)Cn1cnc(-c2ccccc2)c2ncnc1-2` gave an EC20 in the data set filed under Oryctolagus cuniculus [1] of 141 nM. Also, the dP/dt in the data set filed under Oryctolagus cuniculus [2] is recorded as 434 nM. Besides, the EC50 in data set [3] is 160 nM; in data set [5], 1600 nM. The Change is reported as 201% in [4] and 378% in data set [6].
On to `O[C@@H](CN1CCN(C(c2ccccc2)c2ccccc2)CC1)Cn1cnc(-n2cccc2)c2ncnc1-2`, for which the 20% effect concentration (EC20) in the data set listed under Oryctolagus cuniculus [1] is given as 43 nM. This compound gave a dP/dt in the data set filed under Oryctolagus cuniculus [2] of 377 nM. Besides, the EC50 came to 85 nM in data set [3] and 290 nM in data set [5]. For the same compound, the values for the Change in [4] and in data set [6] were 540% and 711%, respectively.
As for `Nc1ncnc2c1ncn2CC(O)CN1CCN(C(c2ccccc2)c2ccccc2)CC1` (stereo unspecified), the EC20 in the data set filed under Oryctolagus cuniculus [1] is 307 nM. In addition, the dP/dt in the data set filed under Oryctolagus cuniculus [2] is listed as 128 nM. Also, the response in data set [3] was half-maximal at 1410 nM (EC50). The Change in data set [6] is on record as 212%.
Consider `Cc1cnn(-c2ncnc3c2ncn3CC(O)CN2CCN(C(c3ccccc3)c3ccccc3)CC2)c1` (stereo unspecified), for which the EC20 in the data set filed under Oryctolagus cuniculus [1] is listed as 216 nM. In the data set filed under Oryctolagus cuniculus [2], this compound displayed a dP/dt of 300 nM. A half-maximal effect in data set [3] (EC50) was put at 585 nM. Besides, in data set [6], the Change stood at 868%.
Turning to `O[C@@H](CN1CCN(C(c2ccccc2)c2ccccc2)CC1)Cn1cnc2c(-n3cncn3)ncnc21`, in the data set filed under Oryctolagus cuniculus [1], the EC20 is reported as 35 nM. In the data set filed under Oryctolagus cuniculus [2], this compound showed a dP/dt of 43 nM. Moreover, in [4], the Change stood at 393%. The EC50 in [5] was determined as 920 nM.
With `Cc1cn(-c2ncnc3c2ncn3CC(O)CN2CCN(C(c3ccccc3)c3ccccc3)CC2)cn1` (stereo unspecified), the EC20 entry in the data set listed under Oryctolagus cuniculus [7] is “inactive”. Further, the EC50 in [3] is more than 3000 nM. Further, the Change in [6] is on record as 126%.
Take `Nc1ncnc2c1ncn2C[C@@H](O)CN1CCN(C(c2ccccc2)c2ccccc2)CC1`: in the data set filed under Oryctolagus cuniculus [1], the EC20 was 109 nM. In the data set listed under Oryctolagus cuniculus [2], this compound yielded a dP/dt of 89 nM. In addition, a half-maximal response in data set [3] (EC50) required 1040 nM. For the same compound, the Change in data set [6] is reported as 139%.
In the data set filed under Oryctolagus cuniculus [1], `N#Cc1cc2c(OCC(O)CN3CCN(C(c4ccccc4)c4ccccc4)CC3)cccc2[nH]1` (stereo unspecified) displayed a concentration for an effect of 20% (EC20) of 430 nM. Moreover, in the data set filed under Oryctolagus cuniculus [8], the dP/dt entry was “inactive”. For the same compound, the EC50 in data set [3] stood at 1920 nM; in data set [5] it was 2310 nM. The figures for the Change in [4] and in [6] were 174% and 239%, respectively.
Compound `Cc1nccn1-c1ncnc2c1ncn2CC(O)CN1CCN(C(c2ccccc2)c2ccccc2)CC1` (stereo unspecified) showed an EC20 in the data set filed under Oryctolagus cuniculus [1] of 90 nM. In addition, the dP/dt in the data set filed under Oryctolagus cuniculus [2] was 60 nM. The Change in [4] was 158%. Besides, the midpoint of the response in data set [5], the EC50, lay at 1260 nM.
As for `O[C@H](CN1CCN(C(c2ccccc2)c2ccccc2)CC1)Cn1cnc2c(-n3cccc3)ncnc21`, in the data set listed under Oryctolagus cuniculus [7], the EC20 result was “inactive”. Moreover, the dP/dt entry in the data set listed under Oryctolagus cuniculus [9] is “inactive”. For the same compound, the Change in [6] is listed as 21%.
`OC(CN1CCN(C(c2ccccc2)c2ccccc2)CC1)Cn1cnc2c(-n3cncn3)ncnc21` (stereo unspecified): in the data set listed under Oryctolagus cuniculus [1], the EC20 was found to be 57 nM. In the data set listed under Oryctolagus cuniculus [2], this compound yielded a dP/dt of 60 nM. The same compound had an EC50 in data set [3] of 204 nM. Besides, the Change in [6] amounted to 1664%.
For `OC(CN1CCN(C(c2ccccc2)c2ccccc2)CC1)Cn1cnc2c(-c3ccc4ccccc4c3)ncnc21` (stereo unspecified), the Change in the data set listed under Cavia porcellus is -66%.
Take `O[C@@H](CN1CCN(C(c2ccccc2)c2ccccc2)CC1)Cn1cnc2c(-c3ccccc3)ncnc21`: in the data set filed under Oryctolagus cuniculus [1], the EC20 stood at 425 nM. The dP/dt result in the data set listed under Oryctolagus cuniculus [10] is “inactive”. Besides, the EC50 in data set [3] is 526 nM; in data set [5], 2000 nM. Moreover, the Change in [4] was determined as 128%; in data set [6] it was 413%.
Consider `OC(CN1CCN(C(c2ccccc2)c2ccccc2)CC1)Cn1cnc2c(-n3ccnc3)ncnc21` (stereo unspecified), for which the 20% effect concentration (EC20) in the data set listed under Oryctolagus cuniculus [1] came out at 27 nM. This compound yielded a dP/dt in the data set filed under Oryctolagus cuniculus [2] of 46 nM. The compound further came in with an EC50 in [3] of 630 nM. The Change in data set [6] came to 680%.
Consider `O[C@@H](CN1CCN(C(c2ccccc2)c2ccccc2)CC1)Cn1cnc2c(-n3cccn3)ncnc21`, for which the EC20 in the data set listed under Oryctolagus cuniculus [1] was found to be 18 nM. Further, the dP/dt in the data set listed under Oryctolagus cuniculus [2] is 40 nM. The figures for the concentration for a half-maximal effect (EC50) in data set [3] and in data set [5] were 99 nM and 900 nM, respectively. For the same compound, the Change came to 540% in data set [4] and 1226% in data set [6].
As to `N#Cc1cccn1-c1ncnc2c1ncn2C[C@@H](O)CN1CCN(C(c2ccccc2)c2ccccc2)CC1`, the EC20 in the data set filed under Oryctolagus cuniculus [1] was found to be 57 nM. For the same compound, in the data set listed under Oryctolagus cuniculus [2], the dP/dt came to 22 nM. In addition, the Change in [4] is 456%. For the same compound, the EC50 in data set [5] was 447 nM.
`OC(CN1CCN(C(c2ccccc2)c2ccccc2)CC1)Cn1cnc2cncnc21` (stereo unspecified) returned an EC20 in the data set filed under Oryctolagus cuniculus [1] of 95 nM. The compound further came in with a dP/dt in the data set listed under Oryctolagus cuniculus [2] of 110 nM. The midpoint of the response in data set [3], the EC50, lay at 796 nM. Besides, the Change in [6] is listed as 288%.
For `N#Cc1ncnc2c1ncn2CC(O)CN1CCN(C(c2ccccc2)c2ccccc2)CC1` (stereo unspecified), in that order: 260 nM, 250 nM, 399 nM and 1328%.
On to `OC(CN1CCN(C(c2ccc(Cl)cc2)c2ccc(Cl)cc2)CC1)Cn1cnc2c(-n3cccc3)ncnc21` (stereo unspecified), for which, in the data set on Oocyte, the Change entry is on record as “Insoluble”.
In the data set listed under Oryctolagus cuniculus [1], `OC(CN1CCN(C(c2ccccc2)c2ccccc2)CC1)Cn1cnc2c(-n3cccn3)ncnc21` (stereo unspecified) displayed an EC20 of 81 nM. The same compound displayed a dP/dt in the data set filed under Oryctolagus cuniculus [2] of 40 nM. Besides, the concentration for a half-maximal effect (EC50) in data set [3] was determined as 158 nM. In addition, in data set [6], the Change came to 372%.
As to `O[C@@H](CN1CCN(C(c2ccccc2)c2ccccc2)CC1)Cn1cnc(-n2cccn2)c2ncnc1-2`, the EC20 in the data set listed under Oryctolagus cuniculus [1] came out at 74 nM. Besides, in the data set listed under Oryctolagus cuniculus [2], the dP/dt was found to be 148 nM. Further, the Change in data set [4] was found to be 369%. Moreover, the concentration for a half-maximal effect (EC50) in data set [5] is 900 nM.
